According to ChEMBL document CHEMBL3864121, “Development of ebsulfur analogues as potent antibacterials against methicillin-resistant Staphylococcus aureus” (Bioorg Med Chem, 2016):
≈ marks a conversion by molar mass, not a printed value.

Assays:
Type in all cases: functional
Staphylococcus aureus [1] = assay: Antibacterial activity against methicillin-sensitive Staphylococcus aureus ATCC 25923 measured after overnight incubation by broth double-dilution method
Procedure, shortened: (§1)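 MIC by broth double-dilution in liquid Mueller-Hinton medium. Values are reported in µg/mL.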

Staphylococcus aureus [2] = assay: Antibacterial activity against methicillin-resistant Staphylococcus aureus C14 measured after overnight incubation by broth double-dilution method; procedure, shortened: as §1
Staphylococcus aureus [3] = assay: Antibacterial activity against methicillin-resistant Staphylococcus aureus C2 measured after overnight incubation by broth double-dilution method; procedure, shortened: as §1
Staphylococcus aureus [4] = assay: Antibacterial activity against methicillin-resistant Staphylococcus aureus C7 measured after overnight incubation by broth double-dilution method; procedure, shortened: as §1
Staphylococcus aureus [5] = assay: Antibacterial activity against methicillin-resistant Staphylococcus aureus G14 measured after overnight incubation by broth double-dilution method; procedure, shortened: as §1
Staphylococcus aureus [6] = assay: Antibacterial activity against methicillin-resistant Staphylococcus aureus C19 measured after overnight incubation by broth double-dilution method; procedure, shortened: as §1
Staphylococcus aureus [7] = assay: Antibacterial activity against methicillin-sensitive Staphylococcus aureus ATCC 29213 measured after overnight incubation by broth double-dilution method; procedure, shortened: as §1
Staphylococcus aureus [8] = assay: Antibacterial activity against methicillin-resistant Staphylococcus aureus NRS77 measured after overnight incubation by broth double-dilution method; procedure, shortened: as §1
Staphylococcus aureus [9] = assay: Antibacterial activity against methicillin-resistant Staphylococcus aureus BRS3 measured after overnight incubation by broth double-dilution method; procedure, shortened: as §1
Staphylococcus aureus [10] = assay: Antibacterial activity against methicillin-resistant Staphylococcus aureus S14 measured after overnight incubation by broth double-dilution method; procedure, shortened: as §1
Staphylococcus aureus [11] = assay: Antibacterial activity against methicillin-resistant Staphylococcus aureus C16 measured after overnight incubation by broth double-dilution method; procedure, shortened: as §1
Staphylococcus aureus [12] = assay: Antibacterial activity against methicillin-resistant Staphylococcus aureus S17 measured after overnight incubation by broth double-dilution method; procedure, shortened: as §1
Staphylococcus aureus [13] = assay: Antibacterial activity against methicillin-resistant Staphylococcus aureus S22 measured after overnight incubation by broth double-dilution method; procedure, shortened: as §1
Enterococcus = assay: Antibacterial activity against Vancomycin-resistant Enterococcus measured after overnight incubation by broth double-dilution method; procedure, shortened: as §1
[14] = tested on: Staphylococcus epidermidis; assay: Antibacterial activity against Staphylococcus epidermidis ATCC 35984 measured after overnight incubation by broth double-dilution method; conditions: RP62A
Procedure, shortened: (§2)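 MIC by broth double-dilution in Mueller-Hinton medium. Re-testing at the time-kill inoculum used 1×10^6 CFU/mL.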

Staphylococcus aureus [15] = assay: Antibacterial activity against methicillin-sensitive Staphylococcus aureus ATCC 6538 measured after overnight incubation by broth double-dilution method; procedure, shortened: as §1
Staphylococcus aureus [16] = assay: Antibacterial activity against methicillin-resistant Staphylococcus aureus 2 measured after overnight incubation by broth double-dilution method; procedure, shortened: as §1
Staphylococcus aureus [17] = assay: Antibacterial activity against methicillin-resistant Staphylococcus aureus G12 measured after overnight incubation by broth double-dilution method; procedure, shortened: as §1
Staphylococcus aureus [18] = assay: Antibacterial activity against methicillin-resistant Staphylococcus aureus S24 measured after overnight incubation by broth double-dilution method; procedure, shortened: as §1
[19] = tested on: Mycolicibacterium smegmatis; assay: Antibacterial activity against Mycobacterium smegmatis MC2-155 measured after overnight incubation by broth double-dilution method; conditions: str. MC2 155; procedure, shortened: as §1
Staphylococcus aureus [20] = assay: Antibacterial activity against methicillin-resistant Staphylococcus aureus USA300 measured after overnight incubation by broth double-dilution method; procedure, shortened: as §1
Enterococcus faecalis [21] = assay: Antibacterial activity against Enterococcus faecalis ATCC 49533 measured after overnight incubation by broth double-dilution method; procedure, shortened: as §2
Staphylococcus aureus [22] = assay: Antibacterial activity against methicillin-resistant Staphylococcus aureus 1 measured after overnight incubation by broth double-dilution method; procedure, shortened: as §1
Staphylococcus aureus [23] = assay: Antibacterial activity against methicillin-resistant Staphylococcus aureus NRS4 measured after overnight incubation by broth double-dilution method; procedure, shortened: as §1
Staphylococcus aureus [24] = assay: Antibacterial activity against methicillin-resistant Staphylococcus aureus USA600 measured after overnight incubation by broth double-dilution method; procedure, shortened: as §1
Staphylococcus aureus [25] = assay: Antibacterial activity against methicillin-resistant Staphylococcus aureus NRS51 measured after overnight incubation by broth double-dilution method; procedure, shortened: as §1
Staphylococcus aureus [26] = assay: Antibacterial activity against methicillin-resistant Staphylococcus aureus G6 measured after overnight incubation by broth double-dilution method; procedure, shortened: as §1
Enterococcus faecalis [27] = assay: Antibacterial activity against Enterococcus faecalis ATCC 29212 measured after overnight incubation by broth double-dilution method; procedure, shortened: as §2
Staphylococcus aureus [28] = assay: Antibacterial activity against methicillin-resistant Staphylococcus aureus USA100 measured after overnight incubation by broth double-dilution method; procedure, shortened: as §1
Enterococcus faecium = assay: Antibacterial activity against Enterococcus faecium BM4105-RF measured after overnight incubation by broth double-dilution method; procedure, shortened: as §1
Staphylococcus aureus [29] = assay: Antibacterial activity against methicillin-resistant Staphylococcus aureus USA200 measured after overnight incubation by broth double-dilution method; procedure, shortened: as §1
Staphylococcus aureus [30] = assay: Antibacterial activity against methicillin-resistant Staphylococcus aureus G1 measured after overnight incubation by broth double-dilution method; procedure, shortened: as §1
Staphylococcus aureus [31] = assay: Antibacterial activity against methicillin-resistant Staphylococcus aureus ATCC 33591 measured after overnight incubation by broth double-dilution method; procedure, shortened: as §1
Listeria monocytogenes = assay: Antibacterial activity against Listeria monocytogenes ATCC 19115 measured after overnight incubation by broth double-dilution method; procedure, shortened: as §2
Staphylococcus aureus [32] = assay: Antibacterial activity against methicillin-resistant Staphylococcus aureus C1 measured after overnight incubation by broth double-dilution method; procedure, shortened: as §1

Structure (SMILES)	MIC (Staphylococcus aureus [1]) [µg/mL]	MIC (Staphylococcus aureus [4]) [µg/mL]	MIC (Staphylococcus aureus [5]) [µg/mL]	MIC (Staphylococcus aureus [7]) [µg/mL]	MIC (Staphylococcus aureus [8]) [µg/mL]	MIC (Staphylococcus aureus [10]) [µg/mL]	MIC (Staphylococcus aureus [12]) [µg/mL]	MIC (Staphylococcus aureus [13]) [µg/mL]	MIC (Enterococcus) [µg/mL]	MIC [14] [µg/mL]	MIC (Staphylococcus aureus [16]) [µg/mL]	MIC (Staphylococcus aureus [17]) [µg/mL]	MIC (Staphylococcus aureus [18]) [µg/mL]	MIC [19] [µg/mL]	MIC (Staphylococcus aureus [20]) [µg/mL]	MIC (Enterococcus faecalis [21]) [µg/mL]	MIC (Enterococcus faecium) [µg/mL]	MIC (Staphylococcus aureus [29]) [µg/mL]	MIC (Staphylococcus aureus [31]) [µg/mL]	MIC (Listeria monocytogenes) [µg/mL]	other results
CC(C)Cn1c(=O)c2ccccc2[s+]1[O-] (centres undefined)	> 125	> 125	> 125	> 125	> 125	> 125	> 125	> 125	> 125	> 125	> 125	> 125	> 125	> 125	> 125	> 125	> 125	> 125	> 125	> 125	MIC (Staphylococcus aureus [2]): > 125 µg/mL; MIC (Staphylococcus aureus [3]): > 125 µg/mL; MIC (Staphylococcus aureus [6]): > 125 µg/mL; MIC (Staphylococcus aureus [9]): > 125 µg/mL; MIC (Staphylococcus aureus [11]): > 125 µg/mL; MIC (Staphylococcus aureus [15]): > 125 µg/mL; MIC (Staphylococcus aureus [22]): > 125 µg/mL; MIC (Staphylococcus aureus [23]): > 125 µg/mL; MIC (Staphylococcus aureus [24]): > 125 µg/mL; MIC (Staphylococcus aureus [25]): > 125 µg/mL; MIC (Staphylococcus aureus [26]): > 125 µg/mL; MIC (Enterococcus faecalis [27]): > 125 µg/mL; MIC (Staphylococcus aureus [28]): > 125 µg/mL; MIC (Staphylococcus aureus [30]): > 125 µg/mL; MIC (Staphylococcus aureus [32]): > 125 µg/mL
C#Cc1ccc(-n2sc3ccccc3c2=O)cc1	3.9 (≈ 15.5 µM)	2 (≈ 7.96 µM)	3.9 (≈ 15.5 µM)	1 (≈ 3.98 µM)	3.9 (≈ 15.5 µM)	0.5 (≈ 1.99 µM)	3.9 (≈ 15.5 µM)	2 (≈ 7.96 µM)	2 (≈ 7.96 µM)	2 (≈ 7.96 µM)	2 (≈ 7.96 µM)	3.9 (≈ 15.5 µM)	2 (≈ 7.96 µM)	3.9 (≈ 15.5 µM)	3.9 (≈ 15.5 µM)	< 125	7.8 (≈ 31 µM)	3.9 (≈ 15.5 µM)	1 (≈ 3.98 µM)	3.9 (≈ 15.5 µM)	MIC (Staphylococcus aureus [3]): 2 µg/mL (≈ 7.96 µM); MIC (Staphylococcus aureus [6]): 2 µg/mL (≈ 7.96 µM); MIC (Staphylococcus aureus [22]): 3.9 µg/mL (≈ 15.5 µM); MIC (Staphylococcus aureus [25]): 3.9 µg/mL (≈ 15.5 µM); MIC (Staphylococcus aureus [28]): 2 µg/mL (≈ 7.96 µM); MIC (Staphylococcus aureus [30]): 2 µg/mL (≈ 7.96 µM); MIC (Staphylococcus aureus [32]): 2 µg/mL (≈ 7.96 µM)
CC(C)(C)n1sc2ccccc2c1=O	15.6 (≈ 75.3 µM)	15.6 (≈ 75.3 µM)	15.6 (≈ 75.3 µM)	15.6 (≈ 75.3 µM)	15.6 (≈ 75.3 µM)	2 (≈ 9.65 µM)	15.6 (≈ 75.3 µM)	15.6 (≈ 75.3 µM)	3.9 (≈ 18.8 µM)	15.6 (≈ 75.3 µM)	15.6 (≈ 75.3 µM)	15.6 (≈ 75.3 µM)	15.6 (≈ 75.3 µM)	3.9 (≈ 18.8 µM)	15.6 (≈ 75.3 µM)	125 (≈ 603 µM)	7.8 (≈ 37.6 µM)	15.6 (≈ 75.3 µM)	3.9 (≈ 18.8 µM)	3.9 (≈ 18.8 µM)	MIC (Staphylococcus aureus [2]): 15.6 µg/mL (≈ 75.3 µM); MIC (Staphylococcus aureus [9]): 15.6 µg/mL (≈ 75.3 µM); MIC (Staphylococcus aureus [11]): 15.6 µg/mL (≈ 75.3 µM); MIC (Staphylococcus aureus [15]): 15.6 µg/mL (≈ 75.3 µM); MIC (Staphylococcus aureus [23]): 15.6 µg/mL (≈ 75.3 µM); MIC (Staphylococcus aureus [24]): 15.6 µg/mL (≈ 75.3 µM); MIC (Staphylococcus aureus [26]): 15.6 µg/mL (≈ 75.3 µM); MIC (Enterococcus faecalis [27]): 15.6 µg/mL (≈ 75.3 µM); MIC (Staphylococcus aureus [28]): 15.6 µg/mL (≈ 75.3 µM)
O=c1c2ccccc2sn1-c1ccc(Br)cc1	2 (≈ 6.53 µM)	1 (≈ 3.27 µM)	2 (≈ 6.53 µM)	2 (≈ 6.53 µM)	2 (≈ 6.53 µM)	≤ 0.25	3.9 (≈ 12.7 µM)	2 (≈ 6.53 µM)	2 (≈ 6.53 µM)	2 (≈ 6.53 µM)	2 (≈ 6.53 µM)	2 (≈ 6.53 µM)	2 (≈ 6.53 µM)	0.5 (≈ 1.63 µM)	3.9 (≈ 12.7 µM)	15.6 (≈ 50.9 µM)	7.8 (≈ 25.5 µM)	3.9 (≈ 12.7 µM)	0.5 (≈ 1.63 µM)	2 (≈ 6.53 µM)	MIC (Staphylococcus aureus [2]): 3.9 µg/mL (≈ 12.7 µM); MIC (Staphylococcus aureus [3]): 2 µg/mL (≈ 6.53 µM); MIC (Staphylococcus aureus [6]): 2 µg/mL (≈ 6.53 µM); MIC (Staphylococcus aureus [9]): 3.9 µg/mL (≈ 12.7 µM); MIC (Staphylococcus aureus [11]): 3.9 µg/mL (≈ 12.7 µM); MIC (Staphylococcus aureus [15]): 2 µg/mL (≈ 6.53 µM); MIC (Staphylococcus aureus [22]): 3.9 µg/mL (≈ 12.7 µM); MIC (Staphylococcus aureus [23]): 3.9 µg/mL (≈ 12.7 µM); MIC (Staphylococcus aureus [24]): 3.9 µg/mL (≈ 12.7 µM); MIC (Staphylococcus aureus [25]): 2 µg/mL (≈ 6.53 µM); MIC (Staphylococcus aureus [26]): 3.9 µg/mL (≈ 12.7 µM); MIC (Staphylococcus aureus [30]): 2 µg/mL (≈ 6.53 µM); MIC (Staphylococcus aureus [32]): 2 µg/mL (≈ 6.53 µM)
